Screens from PubChem BioAssay.
Tn6 DDE FP: DD(E)-Tn6 binding inhibition, primary FP screen; Fibrin DD(E) TRITC-Tn6 fluorescence polarization displacement; inhibition, % at 8.3 µM; 0.21% of 370,000 active;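 active = inhibition above a per-campaign cutoff: mean of compounds within control limits plus 3 SD, cut at about 15% in these data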
Target sequence (P02675 whole entry, looked up): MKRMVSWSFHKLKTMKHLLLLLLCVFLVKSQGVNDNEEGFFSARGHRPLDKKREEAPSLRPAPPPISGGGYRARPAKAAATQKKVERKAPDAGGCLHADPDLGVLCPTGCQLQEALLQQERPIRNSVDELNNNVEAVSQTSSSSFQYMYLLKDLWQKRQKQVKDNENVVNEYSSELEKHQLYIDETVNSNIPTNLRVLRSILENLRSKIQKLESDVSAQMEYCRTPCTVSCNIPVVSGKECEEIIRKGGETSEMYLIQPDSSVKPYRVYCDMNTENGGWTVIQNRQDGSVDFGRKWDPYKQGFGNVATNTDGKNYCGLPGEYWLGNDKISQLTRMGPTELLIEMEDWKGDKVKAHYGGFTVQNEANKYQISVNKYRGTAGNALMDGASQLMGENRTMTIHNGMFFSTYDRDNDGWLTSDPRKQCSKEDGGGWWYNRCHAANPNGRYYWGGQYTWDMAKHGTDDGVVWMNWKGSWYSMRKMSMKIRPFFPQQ
Tn7 DDE FP: inhibitors of Tn7 peptide binding to human fibrin DD(E); P02675; FP displacement of FITC-Tn7 peptide from fibrin DD(E); 0% = median of compound wells per plate; inhibition, % at 8.3 µM; 0.13% of 370,000 active;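 active = inhibition above the mean of compounds falling within the control limits plus 3 SD of them, cut at about 14% in these data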
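Assay system: Human clot-derived fibrin DD(E) complex | Buffer or medium: Tris/NaCl/CaCl2 buffer, pH 7.8 | Repeats: One replicate per compound | Benchmarks: Aha-Tn7 high control | Measure: % inhibition scaled between sample-field median and high-control FP | Schedule: 10 min plus 3 h, room temperature | Signal: Fluorescence polarization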
LANA DNA inh: KSHV C-LANA DNA binding inhibition | 0.078% of 340,000 active | inhibition, % at 9 µM | MBP-C-LANA/FAM-LBS DNA binding, fluorescence polarization | AID 504423;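 active = highest replicate inhibition at or above 60% at 9 µM, even if other replicates fall short; inactive = all replicates below 60% inhibition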
Keap1-Nrf2 PPI: inhibitors of human Keap1-Nrf2 protein-protein interaction. Keap1 Kelch-Nrf2 peptide fluorescence polarization, 1536-well. inhibition, % at 9.4 µM. 0.15% of 340,000 active; in the data active = inhibition above about 12%;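 note: human Keap1 Kelch domain with fluorescein labeled Nrf2 9mer peptide probe; higher means more block of Keap1 binding to Nrf2 peptide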
Rtt109 Vps75: inhibitors of Candida albicans Rtt109/Vps75 histone acetyltransferase; purified Rtt109/Vps75, ThioGlo CoA-SH fluorescence, 4 h; inhibition, % at 34.9 µM; 0.16% of 330,000 active; AID 540336;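 active = inhibition of at least 50% in every replicate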
Tn7 DDE conf: DD(E)-Tn7 binding inhibition, FP confirmation. shares compounds with Tn7 DDE FP. FP displacement of TRITC-Tn7 peptide from DD(E); 0% set at plate's compound-well median. inhibition, % at 8.3 µM. 5% of 460 active. AID 720628;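 active = inhibition above the campaign cutoff, the mean of compounds within control limits plus 3 SD, cut at about 14% in these data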;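 note: displacers lower polarization since freed probe rises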
Tn7 DDE ctr: DD(E)-Tn7 binding inhibition, counter-screen; shares compounds with Tn7 DDE FP; fibrin DD(E), TRITC-Tn7 probe displacement, fluorescence polarization; inhibition, % at 8.3 µM; 3% of 460 active; AID 720633;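 active = inhibition above the cutoff, the mean of compounds lying between the control bounds plus 3 SD of those compounds, cut at about 17% in these data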
Each line names hits and unclear results; the compound was inactive in the other large screens (follow-up assays come after a bar, where shown). An excerpt weighted towards active compounds, which were near 0.6% of everything screened.

Cc1ccccc1NC(=O)CCCNC(=O)c1ccc(Cl)cc1	none
CCCCNC(=S)N(C)N=C1CCC(c2ccccc2)CC1 (stereo unspecified)	none
COCCN1CCCC(CNCc2cn(C)nc2-c2ccc(Oc3ccccc3)cc2)C1 (stereo unspecified)	Tn7 DDE FP 15 | Tn7 DDE conf inactive | Tn7 DDE ctr inactive
Fc1ccc(-c2n[nH]c(=S)n2N=Cc2ccc(OCc3ccccc3)cc2)cc1	none (no result: LANA DNA inh, Keap1-Nrf2 PPI, Rtt109 Vps75)
Cc1c(NS(=O)(=O)c2ccc([N+](=O)[O-])cc2)c(=O)n(-c2ccccc2)n1C	none
N#Cc1ccc(Cn2ccc3ccc(-c4ccc5ccn(Cc6ccccc6)c5c4)cc32)cc1	none (no result: LANA DNA inh, Keap1-Nrf2 PPI, Rtt109 Vps75)
CC[C@@]12C(=O)N(c3cccc(Br)c3)C(=O)N1[C@H](c1ccc(Cl)cc1)[C@@H]1C(=O)N(C3CCCCC3)C(=O)[C@@H]12	none
CC(C)c1ccc[n+](-c2nc([O-])sc2C=O)c1	none (no result: LANA DNA inh, Keap1-Nrf2 PPI, Rtt109 Vps75)
CC(=O)Nc1ccc(S(=O)(=O)n2nc(-c3ccc(C)cc3)nc2N)cc1	Tn7 DDE FP 14 | Tn7 DDE conf inactive | Tn7 DDE ctr inactive
CCOC(=O)C(C)(C)Oc1cccc2c1S(=O)(=O)c1ccccc1-2	Tn7 DDE FP 14 | Tn7 DDE conf inactive | Tn7 DDE ctr inactive
Cc1c(O)nc2ccccn2c1=O	Tn7 DDE FP 14 | Tn7 DDE conf inactive | Tn7 DDE ctr inactive
O=C(COC(=O)c1ccc(S(=O)(=O)N2CCOCC2)cc1)NCc1ccccc1	none
COc1cccc(/C=N\NC(=O)c2ccc(Cn3cc(Br)c([N+](=O)[O-])n3)o2)c1O	Tn7 DDE FP 14 (no result: Rtt109 Vps75) | Tn7 DDE conf inactive | Tn7 DDE ctr inactive
Cc1ccc(N=Cc2ccccc2O)cc1Cl	Tn7 DDE FP 15 | Tn7 DDE conf inactive | Tn7 DDE ctr inactive
NC(=O)C1CCN(C(=S)NCc2ccc3c(c2)OCO3)CC1	Tn7 DDE FP 15 | Tn7 DDE conf inactive | Tn7 DDE ctr inactive
COC(=O)[C@]12C[C@H](CC(=O)N3CCC(c4ccccc4)CC3)C(=O)N(Cc3ccccc3)C1=C[C@H](COCc1ccccc1)O[C@@H]2C	none (no result: LANA DNA inh, Keap1-Nrf2 PPI, Rtt109 Vps75)
CC1=C(C(N)=O)S(=O)(=O)c2ccccc21	none
O=C(C(=Cc1ccccc1)c1ccccc1)c1ccccc1	Tn7 DDE FP 16 (no result: LANA DNA inh, Keap1-Nrf2 PPI, Rtt109 Vps75) | Tn7 DDE conf inactive | Tn7 DDE ctr inactive
Cc1ccc[n+](-c2nc([O-])sc2C=O)c1	Tn7 DDE FP 25, LANA DNA inh 83, Keap1-Nrf2 PPI 63 | Tn7 DDE conf inactive | Tn7 DDE ctr inactive
CCOP(=O)(c1ccccc1)C(O)c1ccc([N+](=O)[O-])cc1 (stereo unspecified)	Tn7 DDE FP 16 | Tn7 DDE conf inactive | Tn7 DDE ctr inactive
COc1cccc(NC(=O)COC(=O)c2ccc(S(=O)(=O)NCc3ccco3)cc2)c1	Tn7 DDE FP 15 | Tn7 DDE conf inactive | Tn7 DDE ctr inactive
O=C(C(=Cc1ccc(O)cc1)c1ccccc1)c1ccccc1	none (no result: LANA DNA inh, Keap1-Nrf2 PPI, Rtt109 Vps75)
Cc1ccc(S(=O)(=O)C(C#N)c2nc3ccccc3nc2N2CCCC2)cc1 (stereo unspecified)	Tn7 DDE FP 16 | Tn7 DDE conf inactive | Tn7 DDE ctr inactive
COc1cc(/C=N\NC(=O)c2ccc(Cn3nc([N+](=O)[O-])c(Cl)c3C)o2)ccc1O	none
CCc1ccc2[nH]c(C)c(CN3CCCCCC3)c(=O)c2c1	none
O=C(Cn1c(-c2cncs2)nc2ccccc21)N1CCCCC1	none (no result: LANA DNA inh, Keap1-Nrf2 PPI, Rtt109 Vps75)
CC(=O)c1nc(N2C(=O)CC(Cc3cccc(C)c3)C2=O)sc1C (stereo unspecified)	Tn7 DDE FP 16 | Tn7 DDE conf inactive | Tn7 DDE ctr inactive
O=C1NC(=S)SC1=Cc1cccs1	Tn7 DDE FP 14 | Tn7 DDE conf inactive | Tn7 DDE ctr inactive
COCCNC(=O)COC(=O)c1ccc(S(=O)(=O)N2CCOCC2)cc1	Tn7 DDE FP 16 | Tn7 DDE conf inactive | Tn7 DDE ctr inactive
CC(=O)Nc1ccc(NC(=O)COC(=O)c2ccc(S(=O)(=O)NCc3ccco3)cc2)cc1	none
CCOc1cc(C(C(=O)NCC2CCCO2)N(C(=O)Cn2nnc3ccccc32)c2ccc(NC(C)=O)cc2)ccc1O (stereo unspecified)	Tn7 DDE FP 31 | Tn7 DDE conf inactive | Tn7 DDE ctr inactive
CC(C)CC1c2[nH]c3ccccc3c2CCN1C(=O)CCC(=O)N(C)C (stereo unspecified)	Tn7 DDE FP 15 | Tn7 DDE conf inactive | Tn7 DDE ctr inactive
COc1ccccc1NS(=O)(=O)c1cc(C(=O)NCC(c2ccco2)N(C)C)ccc1C (stereo unspecified)	none (no result: LANA DNA inh, Keap1-Nrf2 PPI, Rtt109 Vps75)
COc1ccc(S(=O)(=O)N(C)CC(=O)NCc2ccc3c(c2)OCO3)cc1	none
COc1ccc(N2C(=O)NC3CC2(C)Oc2ccccc23)cc1 (stereo unspecified)	Tn7 DDE FP 16 | Tn7 DDE conf inactive | Tn7 DDE ctr inactive
COc1ccccc1NC(=S)OCCN1CCCC12CCC(c1ccccc1)CC2 (stereo unspecified)	none (no result: LANA DNA inh, Keap1-Nrf2 PPI, Rtt109 Vps75)
COCCn1c(-c2ccc(OC)cc2)nc2ccccc21	none
Cc1cccc(NC(=O)NN(C(=O)c2ccccc2Cl)C(C)(C)C)c1	none (no result: LANA DNA inh, Keap1-Nrf2 PPI, Rtt109 Vps75)
CC(=O)c1ccccc1NC(=O)CCCNC(=O)c1ccc(Cl)cc1	Tn7 DDE FP 15 | Tn7 DDE conf inactive | Tn7 DDE ctr inactive
O=C(CCc1nnc(Cc2ccc(-c3ccccc3)cc2)o1)N1CCCC1	Tn7 DDE FP 16 | Tn7 DDE conf inactive | Tn7 DDE ctr inactive
COc1ccc(/C=C/c2cc(C(=O)O)c3ccccc3n2)cc1	Tn7 DDE FP 38 | Tn7 DDE conf inactive | Tn7 DDE ctr inactive
O=c1c2cc3cc4c(cc3nc2ncn1Cc1cccnc1)OCO4	none (no result: LANA DNA inh, Keap1-Nrf2 PPI, Rtt109 Vps75)
CC(=O)c1nc(N2C(=O)CC(Cc3cc(C)cc(C)c3)C2=O)sc1C (stereo unspecified)	none
CCCCNC(=S)N(C)/N=C/c1ccccc1C(=O)O	Tn7 DDE FP 14 | Tn7 DDE conf inactive | Tn7 DDE ctr inactive
COc1cc(C(C(=O)NCC2CCCO2)N(C(=O)Cn2nnc3ccccc32)c2ccc(OC)c(OC)c2)ccc1O (stereo unspecified)	none
C=CCN1C(=O)[C@H](CC(=O)NCCCOCCCC)[C@@]2(C(=O)OCC)CCCC=C12	none (no result: LANA DNA inh, Keap1-Nrf2 PPI, Rtt109 Vps75)
COc1ccc([C@H]2CC(=O)C=C(c3ccc(Cl)c(F)c3)C2)cc1	Tn7 DDE FP 14 | Tn7 DDE conf inactive | Tn7 DDE ctr inactive
Cc1ccc(NC(=O)C2CC(O)CN2C(=O)OCc2ccccc2)cc1C (stereo unspecified)	Tn7 DDE FP 15 | Tn7 DDE conf inactive | Tn7 DDE ctr inactive
O=C(CSc1nnc(Cc2ccccc2)o1)N1CCCC1	none (no result: Rtt109 Vps75)
COc1ccc(N(CC(=O)NCc2ccc3c(c2)OCO3)S(=O)(=O)c2ccc(O)c(C(=O)O)c2)cc1	Tn7 DDE FP 15 | Tn7 DDE conf inactive | Tn7 DDE ctr inactive
Cc1ccc(NC(=O)Cc2cccc(OC(F)(F)F)c2)c(S(=O)(=O)N2CCOCC2)c1	none (no result: LANA DNA inh, Keap1-Nrf2 PPI, Rtt109 Vps75)
